Most compounds without a hit are left out; they make up all but 4% or so of the library.
PHOSPHO1 inh: inhibitors of human PHOSPHO1 phosphatase; recombinant PHOSPHO1, absorbance phosphatase assay; 290,000 compounds, 1.1% hits; AID 1565; inhibition, % at 13.3 µM; Q8TCT1; in the data active means inhibition above about 60%
KCNQ1 inh: human KCNQ1 channel inhibition; P51787; CHO-K1 KCNQ1, FluxOR thallium flux fluorescence; hits give high values; B-score at 10 µM; 310,000 compounds, 1.3% hits;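 active means compounds whose thallium flux B-score, printed positive for inhibition, exceeds three library SD while starting fluorescence stays within three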;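 further: channel opened by potassium depolarization with thallium stimulus after 20 min compound exposure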
KCNK9 inh: human KCNK9 channel inhibition. B-score at 10 µM. AID 488922. HEK293 KCNK9, FluxOR thallium flux fluorescence; hits give low values. Q9NPC2. 310,000 compounds, 1.2% hits;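 active means ratio B-score over 3 SD below the library mean, with starting fluorescence within 5 SD of its mean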;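 further: negative B-score means less thallium flux so channel inhibition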
KCNK3 inh: human KCNK3 channel inhibition, primary screen; O14649; B-score at 10 µM; 340,000 compounds, 0.84% hits; CHO-KCNK3 thallium flux, FluxOR fluorescence; hits give low values;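 active means B-score under library mean minus 4 SD, starting fluorescence ratio at most library mean plus 5 SD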;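 further: more negative B-score means stronger inhibition of thallium flux through KCNK3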
hERG rescue: compounds protecting human hERG from proarrhythmic drug block; 310,000 compounds, 0.51% hits; activation (rescue from dofetilide block), less the hit threshold, % at 10 µM; Q12809; AID 1511; CHO-hERG, FluxOR thallium flux, dofetilide IC70 present;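 active means activation above the mean of controls blocked by dofetilide plus 5 SD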;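 further: thallium influx through hERG after potassium depolarization seen as dye fluorescence rise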
KCNQ1 pot: human KCNQ1 channel potentiation or activation. 310,000 compounds, 0.35% hits. CHO-K1 KCNQ1, thallium flux FluxOR fluorescence; hits give high values. P51787. AID 2648. B-score at 10 µM;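 active means fluorescence ratio B-score, a plate-corrected score, at least three library SD, with initial intensity B-score within 5 SD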
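Material: CHO-K1 cells stably expressing KCNQ1. Medium: assay buffer for compound exposure, DMSO matched across wells. Reagent: K+/Tl+ depolarizing stimulus. Compound dosing: single-concentration screen. Times: 37 °C overnight plating, 90-min dark dye load, 20-min compound pretreatment. Technique: FluxOR Tl+ flux fluorescence.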
* hit, by the source's call; i = inactive; . = no result shown.

SMILES	PHOSPHO1 inh	KCNQ1 inh	KCNK9 inh	KCNK3 inh	hERG rescue	KCNQ1 pot
COc1ccc(-n2c(-c3ccc(Cl)cc3)c[n+]3c2CCc2ccccc2-3)cc1	-4	11*	i	i	-19	i
CCCn1nc(C(=O)N2CCc3ccccc32)c2ccccc2c1=O	.	.	.	i	.	.
O=C(CSc1nnc(-c2ccccc2)n1Cc1ccco1)Nc1ccc2c(c1)OCCO2	53	i	i	i	-13	i
Cc1ccc(NC(=O)c2cc3cc(OC(F)(F)F)ccc3[nH]2)cc1	-10	6*	i	.	-3	i
O=S(=O)(NCCC(c1ccc(F)cc1)c1ccco1)c1ccccc1 (centres undefined)	5	i	-7.4*	i	-18	i
COc1cc(C(=O)Nc2cccc(S(=O)(=O)N3CCCC3)c2)cc(OC)c1C	33	i	-7.7*	i	-12	i
CCCc1cc(-c2n[nH]c(C)c2-c2ccc(C(=O)OCC)o2)c(O)cc1O	4	i	i	i	-10	i
CCn1c(C)c(C(C)=O)c(N2CCN(c3ccccn3)CC2)nc1=S	-74	i	-6.7*	i	2	i
O=C(N=Nc1c(O)[nH]c2ccccc12)c1ccco1	24	i	i	i	-10	i
COc1ccc(N2CCN(C3CCCN(Cc4ccc(F)cc4)C3)CC2)cc1 (centres undefined)	19	i	i	i	-6	i
COc1cccc(-c2nnc(SCC(=O)OC(C)C)n2Cc2ccco2)c1	72*	i	i	i	-5	i
O=C(CN1C(=O)NC2(CCCC2)C1=O)NNC(=O)c1ccc(Br)cc1	.	i	i	i	-5	i
CCNc1c(NC(=O)COc2ccc(Cl)cc2)c(=O)oc2ccccc12	38	i	i	i	-10	i
COc1ccc(CNc2nc3ccccc3n2CCN2CCCCC2)cc1	-25	i	i	i	-11	i
CC(NC(=O)NC12CC3CC(CC(C3)C1)C2)c1ccc2c(c1)OCO2 (centres undefined)	47	i	i	i	-17	i
O=C(N/N=C/c1ccco1)c1cc(-c2ccc(Cl)s2)[nH]n1	4	i	i	i	0	i
CCN(CC)CCCNc1nc2cc(OC)c(OC)cc2c2nc(-c3ccccc3)nn12	-29	i	i	i	-7	i
Cc1c(C(=O)Nc2c(C)n(C)n(-c3ccccc3)c2=O)oc2ccc(Cl)cc12	71*	i	i	i	-8	i
CCN(CC)CCn1c(OC)cc(=O)[nH]c1=O	18	i	i	i	-6	7*
COc1ccc(-c2nnc(CSc3nc4ccccc4c(=O)n3CC(C)C)o2)cc1OC	1	i	i	-9.5*	-5	i
Cc1[nH]c(=S)c(C#N)c(C)c1C(=O)Nc1ccccc1	95*	i	i	i	-10	i
O=C1CN(C(=O)CSc2nc3c(cnn3-c3ccccc3)c(=O)[nH]2)c2ccccc2N1	.	.	.	i	.	.
CNc1ccc(OC)cc1-n1cnc(-c2ccc([N+](=O)[O-])cc2)c1	9	i	i	i	-5	i
CCOn1c(=O)c(-c2cccs2)[n+]([O-])c2ccccc21	8	i	i	i	-4	i
CCOC(=O)CSc1nc2ccccc2c(=O)n1CC(C)C	11	i	i	i	-7	i
SMILES	PHOSPHO1 inh	KCNQ1 inh	KCNK9 inh	KCNK3 inh	hERG rescue	KCNQ1 pot
Cc1ccc(CNC(=O)c2ccc3c(=O)[nH]c4c(C(=O)NCC5CCCO5)sc(=S)n4c3c2)cc1 (centres undefined)	-1	10*	i	i	-9	i
Cc1ccccc1NC(=O)c1cc(C(=O)c2cc(Cl)ccc2O)cn(-c2ccccc2C)c1=O	2	9*	i	i	-7	i
O=C(O)Cc1ccc(NC(=O)C2CC=CCC2C(=O)O)cc1 (centres undefined)	-1	i	i	.	8.7*	i
CC(C)(C)c1ccc(COc2ccsc2C(=O)O)cc1	8	i	i	i	-5	i
CN(C)CCn1c(=S)[nH]c2ncccc2c1=O	-17	i	i	i	-9	i
CC(=O)C1=C(C)Nc2cc(C(F)(F)F)ccc2S1	96*	i	i	i	-6	i
COc1ccccc1-c1nnc2n1N=C(C)CS2	74*	i	i	i	-12	i
COc1ccc(NC(=O)COC(=O)c2c3c(nc4ccccc24)CCCC3)cc1	-8	i	i	i	-6	i
Cc1ccc(Cn2nc(C)c(/C=N/NC(=O)c3cccnc3)c2C)cc1	-18	i	i	i	-9	i
CC(CCc1ccccc1)NC(=O)c1ccc(NC(=O)c2cccc(Br)c2)cc1 (centres undefined)	-10	i	-7.4*	i	-2	i
O=C(COC(=O)Cc1ccsc1)NCC1CCCCC1	-5	i	i	i	-6	i
CC1c2cc3c(cc2CCN1C(=O)c1ccc(C(F)(F)F)cc1)OCCCO3 (centres undefined)	32	i	-6.9*	i	-17	i
COc1ccc(N(C(=O)CNC(=O)c2ccco2)C(C(=O)NCC2CCCO2)c2ccccc2)c(OC)c1 (centres undefined)	19	i	i	i	-8	i
Cc1ccc(S(=O)(=O)c2cc3ccccc3oc2=O)cc1	-7	i	i	i	-9	i
O=c1c(-c2ccccc2)[n+]([O-])c2ccccc2n1O	20	i	i	i	13*	i
CC(CCc1ccccc1)NC(=O)Cc1ccccc1 (centres undefined)	-4	i	i	i	-8	i
O=C(CNC1CC1)Nc1cc(C(F)(F)F)ccc1Cl	-6	i	i	i	-9	i
CCOC(=O)CC(=O)CSc1nc2c(cc1C#N)CCCCCC2	76*	i	i	i	-16	i
Cc1nc(NC(=O)c2ccccc2)sc1-c1csc(Nc2cccc(F)c2)n1	-105	i	i	.	-7	i
CCOC(=O)c1ccccc1NC(=S)N1CCC(N2CCCCC2)CC1	-10	i	i	i	-6	i
CC(C)CCOc1ccccc1C(N)=O	47	i	i	i	-8	i
c1ccc2c(c1)OCC(c1nn3c(Cn4nnc5ccccc54)nnc3s1)O2 (centres undefined)	62*	i	i	i	-5	i
CC(C)(C)c1ccc(CN(Cc2ccccc2)C(c2ccccn2)c2nnnn2C(C)(C)C)cc1 (centres undefined)	-1	i	-7.4*	i	-8	i
CCCCCSc1nnc2c(n1)OC(c1cccn1C)N(C(C)=O)c1ccccc1-2 (centres undefined)	9	i	-9.7*	i	-11	i
Fc1ccc(NC(=S)Nc2nccs2)cc1	-32	i	i	i	10*	i
S=C1NC2=C(CCC/C2=C\c2ccc(Cl)cc2)C(c2ccc(Cl)cc2)N1 (centres undefined)	92*	i	i	i	-6	i
CC(=O)COc1ccc2c(C)c(C)c(=O)oc2c1	8	i	i	i	-2	i
CN1CCN(c2ccc(NC(=O)c3ccc(Br)o3)cc2)CC1	22	i	i	i	1	13*
